Measurements: ChEMBL document CHEMBL5316292 (J Med Chem, 2023)
Activity calls are given as the source filed them. The rule behind the calls is not given here.

How the values were obtained:
[1] = target: T1, Bromodomain-containing protein 2 (Homo sapiens, UniProt P25440); experiment: Binding affinity to human partial length BRD2 BD1 (K71 to N194 residues) expressed in bacterial expression system assessed as change in melting temperature at 50 uM at 20 to 85 degreeC by SYPRO orange staining based thermal shift assay
How it was run: (§1)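 DSF thermal shift. 10 µM BD in 50 mM HEPES, 500 mM NaCl pH 7.5, with 50 µM compound or DMSO-matched control and 1:1000 Sypro Orange (ex 465/em 590 nm). Ramp 20–85 °C at 0.03 °C/s. Tm taken as the midpoint between fluorescence max and min. At least three independent experiments, SEM in °C.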
Target sequence in this assay (P25440 whole entry, looked up, the tested form may be a part): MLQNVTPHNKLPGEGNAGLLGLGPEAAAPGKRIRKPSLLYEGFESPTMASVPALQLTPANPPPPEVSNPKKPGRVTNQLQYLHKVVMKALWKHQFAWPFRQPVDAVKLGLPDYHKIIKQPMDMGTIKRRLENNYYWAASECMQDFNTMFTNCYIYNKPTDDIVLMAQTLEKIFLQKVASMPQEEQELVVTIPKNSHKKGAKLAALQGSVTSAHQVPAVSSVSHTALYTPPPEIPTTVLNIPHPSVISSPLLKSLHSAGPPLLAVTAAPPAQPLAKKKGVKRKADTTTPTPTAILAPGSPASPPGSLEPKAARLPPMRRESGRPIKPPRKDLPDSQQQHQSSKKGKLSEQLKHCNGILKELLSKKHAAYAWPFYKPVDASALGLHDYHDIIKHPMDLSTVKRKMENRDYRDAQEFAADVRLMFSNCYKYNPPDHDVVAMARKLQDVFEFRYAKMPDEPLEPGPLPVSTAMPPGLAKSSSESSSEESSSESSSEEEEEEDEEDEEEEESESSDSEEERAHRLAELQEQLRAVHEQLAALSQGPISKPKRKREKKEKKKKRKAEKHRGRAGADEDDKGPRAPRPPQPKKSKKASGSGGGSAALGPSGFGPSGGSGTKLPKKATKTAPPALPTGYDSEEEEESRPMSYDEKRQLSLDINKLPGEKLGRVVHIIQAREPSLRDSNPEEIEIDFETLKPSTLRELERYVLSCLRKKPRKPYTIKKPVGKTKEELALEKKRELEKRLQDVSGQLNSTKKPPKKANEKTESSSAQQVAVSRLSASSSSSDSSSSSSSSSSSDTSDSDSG

[2] = target: T2, Bromodomain testis-specific protein (Homo sapiens, UniProt Q58F21); experiment: Binding affinity to human partial length BRDT BD1 (N21 to E137 residues) expressed in bacterial expression system assessed as change in melting temperature at 50 uM at 20 to 85 degreeC by SYPRO orange staining based thermal shift assay; how it was run: as §1
[3] = target: T2, Bromodomain testis-specific protein; experiment: Binding affinity to human partial length BRDT BD2 (K250 to E382 residues) expressed in bacterial expression system assessed as change in melting temperature at 50 uM at 20 to 85 degreeC by SYPRO orange staining based thermal shift assay; how it was run: as §1
[4] = target: T3, Bromodomain-containing protein 3 (Homo sapiens, UniProt Q15059); experiment: Binding affinity to human partial length BRD3 BD2 (G306 to P416 residues) expressed in bacterial expression system using H4K5acIC8acK12acK16ac-biotinylated peptide as substrate preincubated for 30 mins followed by substrate addition by AlphaScreen assay
How it was run: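 AlphaScreen. Biotinylated H4K5acK8acK12acK16ac peptide added at equal concentration to protein for 30 min. Donor and acceptor beads (25 µg/mL each) added, ≥1 h in the dark. Triplicate, curve-fitted, SEM.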
Target sequence in this assay (Q15059 whole entry, the tested form may be a part): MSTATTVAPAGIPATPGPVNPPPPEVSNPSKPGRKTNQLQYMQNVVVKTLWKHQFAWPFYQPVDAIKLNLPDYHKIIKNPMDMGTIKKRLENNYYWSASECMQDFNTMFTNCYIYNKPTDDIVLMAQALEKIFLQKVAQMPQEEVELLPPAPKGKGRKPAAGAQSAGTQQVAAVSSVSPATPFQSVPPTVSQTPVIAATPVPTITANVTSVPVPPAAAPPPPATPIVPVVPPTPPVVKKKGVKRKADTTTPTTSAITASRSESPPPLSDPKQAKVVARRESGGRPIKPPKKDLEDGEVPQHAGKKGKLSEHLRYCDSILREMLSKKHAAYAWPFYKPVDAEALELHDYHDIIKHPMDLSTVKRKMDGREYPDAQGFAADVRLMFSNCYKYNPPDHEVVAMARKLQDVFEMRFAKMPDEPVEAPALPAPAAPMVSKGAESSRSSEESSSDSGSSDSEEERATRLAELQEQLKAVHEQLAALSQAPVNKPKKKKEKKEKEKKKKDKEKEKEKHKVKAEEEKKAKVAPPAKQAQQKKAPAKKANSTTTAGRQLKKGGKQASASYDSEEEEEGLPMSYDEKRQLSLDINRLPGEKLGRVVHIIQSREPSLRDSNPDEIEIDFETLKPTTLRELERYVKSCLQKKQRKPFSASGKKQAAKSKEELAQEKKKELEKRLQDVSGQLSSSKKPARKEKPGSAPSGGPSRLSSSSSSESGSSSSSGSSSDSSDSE

[5] = target: T4, Bromodomain-containing protein 4 (Homo sapiens, UniProt O60885); experiment: Binding affinity to human partial length BRD4 BD2 (K333 to E460 residues) expressed in bacterial expression system using H4K5acIC8acK12acK16ac-biotinylated peptide as substrate preincubated for 30 mins followed by substrate addition by AlphaScreen assay
[6] = target: T3, Bromodomain-containing protein 3; experiment: Binding affinity to 6His-tagged BRD3-BD1 (unknown origin) by MST assay
How it was run: (§2)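 His6-tagged BD (80 nM) after size-exclusion, labelled 1:1 with 10 nM Red-tris-NTA in PBST (0.05% Tween-20) for 30 min at room temperature, then centrifuged. Mixed with an equal volume of serially diluted compound. Thermophoresis read at 40% LED/MST power. Triplicate data curve-fitted, error as SEM.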
Target sequence in this assay (Q15059 whole entry, the tested form may be a part): as above

[7] = target: T3, Bromodomain-containing protein 3; experiment: Binding affinity to 6His-tagged BRD3-BD2 (unknown origin) by MST assay; how it was run: as §2
Target sequence in this assay (Q15059 whole entry, the tested form may be a part): as above

[8] = Antiproliferative activity against human Androgen-resistant 22Rv1 cells assessed as reduction in cell viability measured after 72 hrs by MTS assay; format: functional, cell-based; details: 22Rv1, 72 h
How it was run: (§3)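 MTS viability assay run in triplicate wells. Serial dilutions in DMSO were given, with DMSO as negative control and doxorubicin as positive control, and incubated 72 h. MTS reagent was added for 2 h and absorbance read at 490 nm. % cytotoxicity = (A_medium − A_treatment)/A_medium × 100. EC50 ± SD was taken from dose-response curves of at least three independent experiments.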

[9] = test system: PC-3; experiment: Antiproliferative activity against androgen-insensitive human PC-3 cells assessed as reduction in cell viability measured after 72 hrs by MTS assay; format: functional, cell-based; details: PC-3, 72 h; how it was run: as §3
[10] = test system: VCaP; experiment: Downregulation of BRD2 mRNA levels in human VCaP cells at 25 to 2500 nM incubated for 24 hrs by qRT-PCR analysis; format: functional, cell-based; details: dose 25-2500 nM
How it was run: (§4)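 VCaP cells grown to 50% confluence, then treated with compound or DMSO (Methods state 16 h, legend states 24 h). Total RNA isolated, cDNA made from 1 µg RNA, SYBR Green qPCR run in triplicate. Expression by ΔΔCt, normalised to GAPDH. Three independent experiments, SEM.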

[11] = test system: VCaP; experiment: Downregulation of ERG gene levels in human VCaP cells incubated for 24 hrs by qRT-PCR analysis; format: functional, cell-based; details: dose 25-2500 nM; how it was run: as §4
[12] = test system: VCaP; experiment: Downregulation of PSA […] expression in human VCaP cells incubated for 24 hrs by qRT-PCR analysis; format: functional, cell-based; details: dose 25-2500 nM; how it was run: as §4
[13] = target: T1, Bromodomain-containing protein 2; experiment: Induction of BRD2 degradation in human MDA-MB-231 cells incubated for 16 hrs by immunoblotting analysis; format: cell-based
How it was run: (§5)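 MDA-MB-231 or PC-3 cells at 50% confluence in DMEM/10% FBS/pen-strep, treated 16 h with doses falling tenfold from 10 µM to 1 nM. RIPA lysates immunoblotted for BRD2, BRD3 and BRD4 with GAPDH as control. DC50 derived from band densitometry. SEM, n = 2.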
Target sequence in this assay (P25440 whole entry, the tested form may be a part): as the sequence (P25440 whole entry, looked up, the tested form may be a part) above

[14] = target: T4, Bromodomain-containing protein 4; experiment: Induction of BRD4 degradation in human MDA-MB-231 cells incubated for 16 hrs by immunoblotting analysis; format: cell-based; how it was run: as §5
[15] = target: T1, Bromodomain-containing protein 2; experiment: Induction of BRD2 degradation in human PC-3 cells incubated for 16 hrs by immunoblotting analysis; format: cell-based; how it was run: as §5
Target sequence in this assay (P25440 whole entry, the tested form may be a part): as the sequence (P25440 whole entry, looked up, the tested form may be a part) above

[16] = target: T3, Bromodomain-containing protein 3; experiment: Induction of BRD3 degradation in human PC-3 cells incubated for 16 hrs by immunoblotting analysis; format: cell-based; how it was run: as §5
[17] = target: T3, Bromodomain-containing protein 3; experiment: Induction of BRD3 degradation in human MDA-MB-231 cells at 0.025 to 2.5 uM incubated for 24 hrs by qRT-PCR analysis; format: cell-based; details: dose 0.025-2.5 µM
How it was run: (§6)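 MDA-MB-231 cells treated for 24 h at doses rising tenfold from 25 nM to 2.5 µM. Gene expression measured by qRT-PCR. SEM, n = 3.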
Target sequence in this assay (Q15059 2-726 limits assumed): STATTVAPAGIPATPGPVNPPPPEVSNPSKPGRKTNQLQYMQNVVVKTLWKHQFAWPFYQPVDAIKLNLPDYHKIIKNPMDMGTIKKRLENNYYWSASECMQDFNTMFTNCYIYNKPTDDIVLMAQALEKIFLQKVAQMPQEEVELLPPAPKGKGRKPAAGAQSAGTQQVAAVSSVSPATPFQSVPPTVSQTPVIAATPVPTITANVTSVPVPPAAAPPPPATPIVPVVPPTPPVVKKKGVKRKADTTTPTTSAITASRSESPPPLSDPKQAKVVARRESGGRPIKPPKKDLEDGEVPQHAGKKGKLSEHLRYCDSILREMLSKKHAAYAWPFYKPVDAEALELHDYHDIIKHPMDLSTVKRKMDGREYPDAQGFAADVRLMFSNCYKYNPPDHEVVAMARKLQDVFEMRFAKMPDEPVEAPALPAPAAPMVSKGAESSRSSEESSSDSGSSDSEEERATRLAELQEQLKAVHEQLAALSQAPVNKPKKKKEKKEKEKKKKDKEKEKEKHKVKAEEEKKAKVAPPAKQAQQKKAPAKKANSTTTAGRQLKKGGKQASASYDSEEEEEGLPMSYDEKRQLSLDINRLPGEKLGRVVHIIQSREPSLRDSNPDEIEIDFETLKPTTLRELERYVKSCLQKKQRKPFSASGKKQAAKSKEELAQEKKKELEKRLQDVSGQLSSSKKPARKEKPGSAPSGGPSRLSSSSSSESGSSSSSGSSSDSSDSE

[18] = test system: MDA-MB-231; experiment: Effect on BET mRNA levels in human MDA-MB-231 cells at 0.025 to 2.5 uM incubated for 24 hrs by qRT-PCR analysis; format: functional, cell-based; details: dose 0.025-2.5 µM; how it was run: as §6
[19] = target: T1, Bromodomain-containing protein 2; experiment: Induction of BRD2 degradation in human MDA-MB-231 cells assessed as decrease in BET half life at 10 uM incubated for 8 hrs in presence of cycloheximide by immunoblotting analysis; format: cell-based
How it was run: (§7)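 MDA-MB-231 time-course. Cells given 50 µg/mL cycloheximide plus DMSO, or 50 µg/mL cycloheximide plus 10 µM compound. RIPA lysates immunoblotted for BRD2, BRD3 and BRD4 with GAPDH as control.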
Target sequence in this assay (P25440 whole entry, looked up, the tested form may be a part): as the sequence (P25440 whole entry, looked up, the tested form may be a part) above

[20] = target: T3, Bromodomain-containing protein 3; experiment: Induction of BRD3 degradation in human MDA-MB-231 cells assessed as decrease in BET half life at 10 uM incubated for 8 hrs in presence of cycloheximide by immunoblotting analysis; format: cell-based; how it was run: as §7
Target sequence in this assay (Q15059 2-726 limits assumed): as the sequence (Q15059 2-726 limits assumed) above

[21] = target: T3, Bromodomain-containing protein 3; experiment: Induction of BRD3 degradation in human MDA-MB-231 cells at 10 uM by immunoblotting analysis; format: cell-based; details: time 8.0 hrs
Target sequence in this assay (Q15059 2-726 limits assumed): as above

[22] = target: T4, Bromodomain-containing protein 4; experiment: Induction of BRD4 degradation in human MDA-MB-231 cells at 10 uM by immunoblotting analysis; format: cell-based; details: time 8.0 hrs
[23] = target: T4, Bromodomain-containing protein 4; experiment: Induction of BRD4 degradation in human MDA-MB-231 cells at 10 uM incubated for 8 hrs in presence of MG132 by immunoblotting analysis; format: cell-based
[24] = target: T4, Bromodomain-containing protein 4; details: dose 50.0 µM
[25] = target: T4, Bromodomain-containing protein 4; details: dose 50.0 µM; remark: listed apart in the source

Structure (SMILES): CC(=O)OC[C@]12CC[C@H]3[C@@H](C[C@H]4O[C@]45CC=CC(=O)[C@]35C)[C@]1(O)CC[C@@]2(O)[C@@](C)(O)[C@H]1CC(C)=C(C)C(=O)O1
- ΔTm [1]: 10.4 °C
- ΔTm [2]: 9.57 °C
- ΔTm [3]: 7.58 °C
- IC50 [4]: 108 nM
- IC50 [5]: 142 nM
- Kd [6]: 14.1 nM
- Kd [7]: 149 nM
- EC50 [8]: 30.3 nM
- EC50 [9]: 63 nM
- Activity [10]: inactive
- Activity [11]: Dose-Dependent Effect
- Activity [12]: Dose-Dependent Effect
- DC50 [13]: > 10000 nM
- Activity [14]: Dose-Dependent Effect
- DC50 [14]: 41.6 nM
- DC50 [15]: > 10000 nM
- Activity [16]: Dose-Dependent Effect
- DC50 [16]: 7290 nM
- Activity [17]: inactive
- Activity [18]: inactive
- Activity [19]: Active
- Activity [20]: Active
- Activity [21]: Active
- Activity [22]: Active
- Activity [23]: inactive
- ΔTm [24]: 11.8 °C
- ΔTm [25]: 7.33 °C
